# From PubChem BioAssay
# BAP1 block: inhibitors of BAP1 deubiquitinase, primary screen, biochemical, Ub-AMC fluorescence, kinetic | Ubiquitin carboxyl-terminal hydrolase BAP1 (Homo sapiens), Q92560 | recombinant BAP1, Ub-AMC hydrolysis fluorescence kinetic; active compounds read low | calls only at 20 µM | 0.48% of 72,000 active;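 active = activity remaining at or below 50% of control, provided the compound also passes the data quality filters; inactive = the rest, including low values that fail the filters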;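 note: 100% = DMSO wells rate and 0% = substrate alone blank rate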
# SF1 activator: activators of human SF-1, primary screen, cell-based, CHO-K1, Gal4-SF-1 LBD, luciferase luminescence. Steroidogenic factor 1 (Homo sapiens), Q13285. 1.9% of 65,000 active. CHO-K1 Gal4-SF-1 LBD luciferase reporter; % increase over DMSO SF-1-specific signal. AID 522, 2006. activation, % at 10 µM;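 active = activation above the mean activation of all tested compounds plus 3 SD, cut at about 50% in these data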
# Target sequence (Q13285 whole entry, looked up, the tested form may be a part): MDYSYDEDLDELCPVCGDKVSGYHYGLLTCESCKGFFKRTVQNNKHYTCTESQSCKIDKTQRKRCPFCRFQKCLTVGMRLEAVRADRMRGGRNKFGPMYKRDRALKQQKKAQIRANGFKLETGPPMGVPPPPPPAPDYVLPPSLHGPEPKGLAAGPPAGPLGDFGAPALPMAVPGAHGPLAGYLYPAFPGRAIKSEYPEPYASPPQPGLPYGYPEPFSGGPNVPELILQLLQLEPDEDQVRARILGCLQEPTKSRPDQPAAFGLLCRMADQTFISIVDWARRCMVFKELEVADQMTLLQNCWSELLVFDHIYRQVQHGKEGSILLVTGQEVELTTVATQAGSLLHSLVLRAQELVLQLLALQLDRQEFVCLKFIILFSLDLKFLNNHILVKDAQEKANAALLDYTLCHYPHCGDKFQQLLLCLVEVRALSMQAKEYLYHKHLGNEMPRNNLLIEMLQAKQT
#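 Assay system: CHO-K1 cells co-transfected with Gal4 DBD–human SF-1 LBD, 5xGal4 luciferase reporter; doses: 10 µM only; incubation: 20 h compound exposure at 37 °C after 1 h cell settling; signal: luciferase light emission; evaluation: percent activation versus DMSO; repeats: one test per compound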
# ERa coact pot: enhancers of ERα–SRC-1 coactivator binding, primary screen, biochemical, TR-FRET, ERα LBD, low estradiol; Estrogen receptor (Homo sapiens), P03372; TR-FRET ERalpha-LBD/SRC-Cy5 coactivator binding, 2 h; 100 = basal binding, no effect; coactivator binding (% of control), % at 25.6 µM; 1.3% of 86,000 active; in the data active = activity above about 200%;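 note: binding measured in presence of low estradiol as agonist stimulus; 0% = peptide alone without receptor and 100% = receptor with peptide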
# ERb SRC1 inh: inhibitors of ERβ-SRC1 coactivator interaction, primary screen, biochemical, TR-FRET, ERβ LBD, SRC-1 peptide; 1.3% of 86,000 active; Estrogen receptor beta (Homo sapiens), Q92731; inhibition, % at 25.6 µM; TR-FRET ER-beta LBD / SRC1-Cy5 peptide binding; receptor agonist-loaded with 1 µM estradiol;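 active = compounds whose percent inhibition of the receptor-coactivator binding signal exceeds about 50% in the single-dose screen, limit read from the data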;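 note: 0% = receptor plus peptide wells without compound and 100% = peptide-only wells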
# ERa coact inh: ERα–SRC-1 coactivator interaction inhibitors, primary screen, biochemical, TR-FRET, ERα LBD, estradiol-bound | TR-FRET ER-alpha LBD / SRC-1 peptide | 1.7% of 86,000 active | inhibition, % at 25.6 µM | AID 629, 2007 | Estrogen receptor (Homo sapiens), P03372; in the data active = inhibition above about 50%;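 note: 0% = receptor plus peptide control and 100% = peptide only without receptor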
# RORA act: activators of orphan receptor RORA, primary screen, cell-based, luminescence; CHO-K1 Gal4-RORA LBD luciferase reporter; percent increase over mock-subtracted basal signal; AID 560, 2006; activation, % at 10 µM; Nuclear receptor ROR-alpha (Homo sapiens), P35398; 1.5% of 65,000 active;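 active = activation above the mean of all tested compounds plus 3 SD, cut at about 49% in these data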;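 note: 0% = DMSO-treated RORA cells and 100% = added signal equal to DMSO minus mock-transfected cells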
# * hit, by the source's call; i = inactive; · = no result shown; [ ] = dose if it differs, or a comment. Sampled rows, rich in hits. Any-hit rate of the full collection: about 5.1%.
SMILES,BAP1 block,SF1 activator,ERa coact pot,ERb SRC1 inh,ERa coact inh,RORA act
Cc1ccc2cc(CCNC(=O)c3ccco3)c(=O)[nH]c2c1C,i,63*,107,-10,-3,51*
O=C(Nc1nc2ccccc2[nH]1)C1CC(=O)N(c2ccc3c(c2)OCCO3)C1 (configuration not stated),i,19,53,43,68*[fluorescence artefact?],-9
COc1cccc(OC)c1C(=O)Nc1ccc(S(=O)(=O)Nc2cc(C)nc(C)n2)cc1,i,-2,76,0,1,3
c1ccc(-n2ncc3c2ncn2nc(-c4ccco4)nc32)cc1,i,38,315*[fluorescence artefact?],49,45,28
Cc1nnc(SCC(=O)NCc2ccco2)[nH]c1=O,i,-1,84,3,-52,-4
Cc1ccc(NC(=O)c2ccc(OC(=O)CCN3C(=O)c4ccccc4C3=O)cc2)cc1,·,·,372*[fluorescence artefact?],12,21,·
COc1cc2c(cc1NC(=O)C1CCCO1)oc1ccccc12 (configuration not stated),·,78*,137,7,0,58*
COc1ccccc1N1CCN(Cc2cc(Br)c(O)c3ncccc23)CC1,i,-31,86,29,50*[fluorescence artefact?],5
Cc1nc2cc([N+](=O)[O-])ccc2n1CCOC(=O)c1ccc([N+](=O)[O-])cc1,i,·,·,·,·,·
Cc1ccc2cc(C#N)c(N3CCCN(S(=O)(=O)c4ccccc4)CC3)nc2c1,i,-6,350*[fluorescence artefact?],27,32,12
COc1cccc(C2C(N3C(=O)c4ccccc4C3=O)C(=O)N2c2ccc(C)cc2C)c1 (configuration not stated),i,·,·,·,·,·
COc1ccc2nc(-c3ccco3)c(-c3ccco3)nc2c1,·,·,12,98*[fluorescence artefact?],97*[fluorescence artefact?],·
CCSc1nnc(Nc2ccc(C)cc2)s1,·,·,82,-7,-4,·
O=C(Nc1nccs1)c1ccc(NC(=O)c2ccco2)cc1,i,56*,116,-2,4,53*
CCC(=O)Nc1cc(OC)c(NC(=O)c2ccccc2)cc1OC,i,6,59,53*[fluorescence artefact?],64*[fluorescence artefact?],-8
COc1ccc2nc(Nc3nc(C)c(CCC(C)C)c(=O)[nH]3)nc(C)c2c1,i,3,116,16,10,-15
COc1cccc(OCCCCSc2ncccn2)c1,i,-3,111,3,6,1
Cc1ccc(C(C)C)c(OCC(=O)Nc2ccccc2N2CCN(C)CC2)c1,i,5,103,-3,-9,-7
O=C(NCc1ccco1)c1cnc2ccccn2c1=O,i,-1,88,11,-4,2
COc1ccc(C(=O)N2CCN(C(=O)c3ccc(F)cc3)CC2)cc1OC,i,·,·,·,·,·
O=C(CSc1nnc(SCC(=O)c2ccco2)s1)c1ccco1,i,30,67,53*,60*,12
O=C(NC1CCCCC1)c1ccc(N2CCCC2=O)cc1,i,40,91,2,-1,29
C=C(C)COc1ccc(-c2nc(N)nc(C)c2Oc2ccccc2OC)c(O)c1,i,-17,286*[fluorescence artefact?],59*[fluorescence artefact?],29,-7
Oc1ccc(-c2cn3c(n2)SCC3)cc1O,·,·,20,94*[fluorescence artefact?],75*[fluorescence artefact?],·
CCOC(=O)c1sc(=S)n(C)c1C,·,·,101,-5,-6,·
SMILES,BAP1 block,SF1 activator,ERa coact pot,ERb SRC1 inh,ERa coact inh,RORA act
O=C(Nc1nccs1)c1ccc2nccnc2c1,i,32,43,60*,40,35
COc1cc(NC(=O)COc2ccc(-n3cnnn3)cc2)c(OC)cc1Cl,·,-9,44,67*[fluorescence artefact?],77*,-4
Cc1cc(=O)[nH]c(SCC(=O)NCc2ccco2)n1,i,-8,56,66*,50,-22
O=C(COc1ccccc1[N+](=O)[O-])Nc1ccccc1[N+](=O)[O-],i,·,·,·,·,·
COc1ccc(Cn2c(C3CC3)nc3ccc(NC(=O)C4CC4)cc3c2=O)cc1,i,162*,109,15,33,48
COCCN1C(=O)C(=O)/C(=C(/O)c2ccccc2)C1c1cc(OC)ccc1OC (configuration not stated),i,·,·,·,·,·
CCOC(=O)c1c(C)[nH]c(C(=O)COC(=O)c2ccc(N3CCCC3=O)cc2)c1C,i,-8,218*[fluorescence artefact?],34,51*[fluorescence artefact?],-10
N=c1oc2ccc3ccccc3c2cc1C(=O)Nc1cccc(C(F)(F)F)c1,i,·,·,·,·,·
O=C(Nc1nccs1)c1ccc(COc2ccc(F)cc2)o1,i,64*,·,·,·,8
Cc1conc1NC(c1cccs1)c1ccc2cccnc2c1O (configuration not stated),i,-20,66,46,57*[fluorescence artefact?],-7
COc1cccc(-n2nnc3c(=O)n(Cc4ccc(C)cc4)cnc32)c1,i,7,121,3,-1,15
CN1CCc2c(sc3c2C(=O)NC(c2cccc(OCc4ccccc4)c2)N3)C1 (configuration not stated),i,·,·,·,·,·
CC(C)C(=O)Nc1ccc(NC(=O)c2cccnc2)cn1,·,·,97,0,-4,·
CCCc1nnc2n1N=C(c1ccc(-c3cc(Cl)ccc3Cl)o1)CS2,i,0,144,45,73*,6
Nc1c(C(=O)Nc2ccccc2)sc2nc(-c3ccco3)ccc12,i,23,125,58*[fluorescence artefact?],69*[fluorescence artefact?],21
O=C(Nc1cccc2nsnc12)c1ccc2c(c1)OCO2,·,·,119,-7,-4,·
CC(C)(Oc1ccc(-c2ccco2)cc1)C(=O)O,·,-4,99,4,1,-11
Cc1nc(N2CCN(c3ccccc3)CC2)c2c3c(sc2n1)CCC3,i,-16,86,-3,-1,-12
Clc1ccc(Br)cc1-c1nc(-c2cccnc2)no1,i,5,207*[fluorescence artefact?],27,38,13
CCSc1nnc(NC(=O)c2ccc(Br)s2)s1,·,18,396*[fluorescence artefact?],28,8,27
O=C(Nc1nc2ccc(F)cc2s1)C1CCCO1 (configuration not stated),·,·,99,-9,-7,·
Cc1ccc(C(=O)CSC2=C(C#N)C(c3ccco3)CC(=O)N2)c(C)c1 (configuration not stated),i,-10,69,64*,60*,32
CC(=O)N1C(=O)C(=C2C=C(C)OC(C)=C2)c2ccccc21,i,-9,119,-2,-11,2
CCC1CCCCN1C(=O)CSc1nnc(-c2ccco2)o1 (configuration not stated),i,52*,·,·,·,49*
O=C(CCCc1ccccc1)Nc1cccnc1,·,·,94,-3,2,·
